Assay results collected from several papers.
Each line is one published result; the experiments were not run side by side.
Target: Mitogen-activated protein kinase 1 (MAPK1, Homo sapiens, UniProt P28482)

Structure (SMILES)	observed	mode	technique	tested at	measurement	value
O=c1[nH]c2ccccc2n1C1CCN(Cc2ccc(-c3[nH]c4cc5ncnc5cc4nc3-c3ccccc3)cc2)CC1	cell-free assay	–	–	0.5 µM	remaining signal	112%
CNC1(c2ccccc2Cl)CCCCC1=O (racemic)	enzyme activity	inhibitor	–	30 µM	inhibition	2%
Cc1ncc(C)n2nc(/C=C/c3nc(N4CCCC4)cc(N4CCOCC4)n3)nc12	enzyme activity	inhibitor	–	10 µM	inhibition	7%
C#Cc1n[nH]c2c(-c3cn(C(C)c4ccccn4)c(=O)[nH]c3=O)cc(F)cc12 (stereo not drawn)	enzyme activity	inhibitor	–	1 µM	inhibition	7.2%
Cc1nn(C)cc1-c1nc2c(N3CCN(Cc4ccc(Cl)cc4)CC3)c(Cl)cnc2[nH]1	binding	–	competition with immobilised ligand	1 µM	remaining binding	100%
O=C(Nc1cccnn1)N1CCN([C@@H]2CCOc3cc(C(F)(F)F)ccc32)CC1	enzyme activity	inhibitor	–	20 µM	inhibition	-4%
Cn1cc(-c2cccc(N3CCc4c(sc5c4CC(C)(C)C5)C3=O)c2CO)cc(Nc2ccncn2)c1=O	enzyme activity	inhibitor	–	1 µM	inhibition	-1%
Cn1cncc1[C@@](O)(COc1ccc(C#N)cc1-c1ccc(OC(F)(F)F)cc1)c1ccc(C#N)cc1	cell-free assay	–	competition with immobilised ligand	1 µM	remaining binding	91%
C[C@@H](O)[C@H](N)C(=O)N1CCC[C@H]1C(=O)N1CCC[C@H]1C(=O)N[C@H](C(N)=O)[C@@H](C)O	enzyme activity	inhibitor	–	30 µM	inhibition	-2%
Cn1cc(-c2cc(F)cc(N3CCn4c(cc5c4CCCC5)C3=O)c2CO)cc(Nc2ccc(N3CCN(C4COC4)CC3)cn2)c1=O	enzyme activity	inhibitor	–	0.1 µM	inhibition	4%
COc1ncccc1-c1cnn2ccc(N3CCN(C(=O)OC(C)C)CC3)nc12	binding	–	competition with immobilised ligand	1 µM	remaining binding	100%
C#Cc1n[nH]c2c(-c3cn([C@@H](C)c4ccccc4)c(=O)[nH]c3=O)cc(F)cc12	enzyme activity	inhibitor	–	0.1 µM	inhibition	0.5%
Nc1ncc(-c2nc(N3CCOCC3)nc(N3CCOCC3)n2)c(C(F)F)n1	binding	–	competition with immobilised ligand	10 µM	remaining binding	98%
CC(C)(C)c1cc(C=C(C#N)C#N)cc(Br)c1O	enzyme activity	inhibitor	–	0.5 µM	remaining activity	91.3%
N#CC1(c2ccccn2)CCN(Cc2cc(C(=O)O)c(=O)n3ccccc23)CC1	cell-free assay	–	competition with immobilised ligand	1 µM	remaining binding	100%
